Reference: ChEMBL document CHEMBL1145996 (J Med Chem, 2003)
The source made the active and inactive calls. The rule behind the calls is not given here.

Legend:
Type in all cases: functional, organism-based
[1] = tested on: Leishmania donovani; assay: Antileishmanial activity of compound against leishmania donovani was determined in luciferase assay; Not active
[2] = tested on: Leishmania donovani; assay: Antileishmanial activity of compound against leishmania donovani was determined in luciferase assay
Summary of the method: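 Transgenic Leishmania donovani promastigotes expressing firefly luciferase, 2×10^6 cell/mL, exposed to compound dilutions in 96-well plates at 26°C for 72 h; growth read by luciferase luminescence (Steady Glo). At least six concentrations, each in duplicate; mean values used for growth inhibition curves and IC50. Pentamidine and amphotericin B as standards.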

[3] = tested on: Plasmodium falciparum; assay: In vitro antimalarial activity against chloroquine-resistant Plasmodium falciparum W2 Indochina
Summary of the method: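 Asynchronous P. falciparum cultures (2% hematocrit, 2% parasitemia) given compound dilutions in DMSO or RPMI-1640, incubated 48 h at 37°C under 90% N2/5% CO2/5% O2 in humidified chamber. Growth read as parasite lactate dehydrogenase activity with Malstat reagent. At least six concentrations, each in duplicate; medium and RBC controls on each plate.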

[4] = tested on: Plasmodium falciparum; assay: In vitro antimalarial activity against chloroquine-sensitive Plasmodium falciparum D6 Sierra Leone

| SMILES | NA [1] | IC50 [2] | IC50 [3] | IC50 [4] |
| --- | --- | --- | --- | --- |
| C[C@@H]1CC[C@H]2[C@@H](CCCc3cccc(Cl)c3)CO[C@@H]3O[C@@]4(C)CC[C@@H]1[C@]32O4 | inactive | – | – | – |
| C[C@@H]1CC[C@H]2[C@@H](CCCc3cc(C(F)(F)F)cc(C(F)(F)F)c3)C(=O)O[C@@H]3O[C@@]4(C)CC[C@@H]1[C@]32OO4 | – | 14400 nM | 16 nM | 18.8 nM |
| C[C@@H]1CC[C@H]2[C@@H](C)C(=O)O[C@@H]3OC(C)(C)OO[C@@]32C1 | inactive | – | – | – |
| C[C@@H]1CC[C@H]2[C@@H](CCCc3cc(C(F)(F)F)cc(C(F)(F)F)c3)C(=O)O[C@@H]3O[C@@]4(C)CC[C@@H]1[C@]32O4 | inactive | – | – | – |
| C[C@@H]1CC[C@H]2[C@H](CCCc3cc(C(F)(F)F)cc(C(F)(F)F)c3)C(=O)O[C@@H]3O[C@@]4(C)CC[C@@H]1[C@]32OO4 | inactive | – | 8.2 nM | 12.6 nM |
| C[C@@H]1CC[C@H]2[C@@H](CCCc3cc(C(F)(F)F)cc(C(F)(F)F)c3)C(O)O[C@@H]3O[C@@]4(C)CC[C@@H]1[C@]32OO4 (stereo partly specified) | inactive | – | – | – |
| C[C@@H]1CC[C@H]2[C@H](CCCc3ccccc3)C(=O)O[C@@H]3O[C@@]4(C)CCC1[C@]32OO4 (stereo partly specified) | – | 45300 nM | 3.4 nM | 10.4 nM |
| CC1(C)OO[C@]23CCCC[C@H]2[C@@H](CC(=O)O)C(=O)O[C@@H]3O1 | inactive | – | – | – |
| C[C@@H]1CC[C@H]2[C@@H](CCC#N)C(=O)O[C@@H]3O[C@@]4(C)CCC1[C@]32OO4 (stereo partly specified) | – | 38900 nM | 14.9 nM | 14.9 nM |
| C[C@@H]1CC[C@H]2[C@@H](CCCc3ccc(N(C)C)cc3)C(=O)O[C@@H]3O[C@@]4(C)CCC1[C@]32OO4 (stereo partly specified) | – | 1900 nM | 11.3 nM | 27.8 nM |
| C[C@@H]1CC[C@H]2[C@@H](CCCc3ccc(S(C)(=O)=O)cc3)C(=O)O[C@@H]3O[C@@]4(C)CC[C@@H]1[C@]32O4 | inactive | – | – | – |
| C[C@@H]1CC[C@H]2[C@@H](C)C(=O)O[C@@H]3O[C@@]4(C)CC[C@@H]1[C@]32O4 | inactive | – | – | – |
| C[C@@H]1CC[C@H]2[C@@H](CCCc3ccc(C(F)(F)F)cc3)CO[C@@H]3O[C@@]4(C)CC[C@@H]1[C@]32O4 | inactive | – | – | – |
| C[C@@H]1CC[C@H]2[C@@H](CCCc3ccc(O)cc3)C(=O)O[C@@H]3O[C@@]4(C)CC[C@@H]1[C@]32OO4 | – | 44700 nM | 4.7 nM | 7.9 nM |
